Laboratory results: PMC10128457 (Pharmaceutical Biology, 2023)
≈ marks a conversion by molar mass, not a printed value.

What follows are compounds tested on H. pylori (assay: In vitro assay against Helicobacter pylori, broth micro-well dilution method). Details: Helicobacter pylori, read-out: Mean of H. pylori inhibitory % MIC.
Type: cell-based
Procedure, shortened: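 Test compound and clarithromycin (positive control) dissolved in DMSO and tested in 96-well plates at 125–0.24 µg against an H. pylori inoculum suspension. Readout: MTT colour at 620 nm on a microplate reader. MIC is the lowest concentration with no change in MTT colour. MIC90 (90% inhibition) is calculated from dose-response curves. Determinations done three times.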

Row | MIC [µg/mL] | SMILES
1 | 1.95 (≈ 2.61 µM) | CC[C@H]1OC(=O)[C@H](C)[C@@H](O[C@H]2C[C@@](C)(OC)[C@@H](O)[C@H](C)O2)[C@H](C)[C@@H](O[C@@H]2O[C@H](C)C[C@H](N(C)C)[C@H]2O)[C@](C)(OC)C[C@@H](C)C(=O)[C@H](C)[C@@H](O)[C@]1(C)O [Clarithromycin, clarithromycin, reference compound]
2 | 0.98 (≈ 2.34 µM) | COc1cc([C@H]2OC[C@H]3[C@@H]2CO[C@@H]3c2cc(OC)c(O)c(OC)c2)cc(OC)c1O [Compound 4, syringaresinol]
3 | 1.95 (≈ 7.22 µM) | O=c1cc(-c2ccc(O)cc2)oc2cc(O)cc(O)c12 [Compound 6, apigenin]
4 | 0.98 (≈ 2.12 µM) | COc1ccc(-c2cc(=O)c3c(O)cc(O[C@@H]4O[C@H](CO)[C@@H](O)[C@H](O)[C@H]4O)cc3o2)cc1O [Compound 8, diosmetin-7-O-β-D-glucopyranoside]
5 | 1.95 (≈ 12.8 µM) | COC(=O)c1ccc(O)cc1 [Compound 9, methylparaben]
6 | 0.48 (≈ 3.48 µM) | O=C(O)c1ccc(O)cc1 [Compound 10, p-hydroxybenzoic acid]

Same assay, conditions: Table 2

Row | SMILES | anti-H. pylori activity (in words)
7 | C=C[C@@]1(C)C=C2CC[C@@H]3[C@](C)(CCC[C@@]3(C)C(=O)O)[C@H]2CC1 [Compound 2, pimaric acid] | moderate to low inhibitory activities
8 | COc1cc(-c2cc(=O)c3c(O)cc(O)cc3o2)ccc1O [Compound 5, chrysoeriol] | moderate to low inhibitory activities
9 | O=c1cc(-c2ccc(O)c(O)c2)oc2cc(O)cc(O)c12 [Compound 7, luteolin] | moderate to low inhibitory activities
